Test results: ChEMBL document CHEMBL6092210, “Synthesis, in vitro and in vivo biological evaluation of novel dual compounds targeting both acetylcholinesterase and serotonergic 5-HT4 receptors with potential interest in the treatment of Alzheimer's disease” (Eur J Med Chem, 2024)

Legend:
[1] = Volume of distribution in C57BL6 mouse at 0.3 to 3 mg/kg, iv; format: ADME, organism-based; details: in vivo, dose 0.3-3 mg/kg
Summary of the method: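 Pharmacokinetics in C57Bl6 mice given the compound iv at 0.3, 1 or 3 mg/kg in 0.9 % saline (10 mL/kg), three animals per dose. Terminal cardiac blood taken under isoflurane at six time points. Plasma analyzed by UHPLC–MS/MS (LLOQ 1 ng/mL). Parameters derived by non-compartmental analysis.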

Cytochrome P450 3A4 [2] = target: T1, Cytochrome P450 3A4 (Homo sapiens, UniProt P08684); experiment: Inhibition of CYP3A4 in human liver microsomes using Omeprazole as substrate; format: ADME, Microsome
T1 sequence (P08684 whole entry): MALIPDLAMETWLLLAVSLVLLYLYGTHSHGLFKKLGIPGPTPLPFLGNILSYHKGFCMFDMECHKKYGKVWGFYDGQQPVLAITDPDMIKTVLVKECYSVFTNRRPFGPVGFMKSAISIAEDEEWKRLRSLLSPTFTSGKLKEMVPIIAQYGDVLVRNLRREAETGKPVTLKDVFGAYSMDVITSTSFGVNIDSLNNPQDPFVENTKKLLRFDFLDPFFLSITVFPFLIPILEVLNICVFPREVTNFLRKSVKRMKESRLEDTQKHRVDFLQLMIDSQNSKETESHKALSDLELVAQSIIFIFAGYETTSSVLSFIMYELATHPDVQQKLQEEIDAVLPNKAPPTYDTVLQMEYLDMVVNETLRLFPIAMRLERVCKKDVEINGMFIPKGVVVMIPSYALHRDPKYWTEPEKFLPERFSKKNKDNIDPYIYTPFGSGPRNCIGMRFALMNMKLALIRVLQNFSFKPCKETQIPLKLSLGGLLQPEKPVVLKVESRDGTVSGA
Summary of the method: (§1)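 Human liver microsomes with a cocktail of CYP-specific probe substrates; metabolite formation monitored for each probe reaction. Test compound (fumarate) at 0.01, 0.1, 1, 10 and 100 μM. Control inhibitors run at a single concentration for each probe reaction. IC50 estimated.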

[3] = Toxicity in C57BL/6 mouse assessed as spontaneous locomotor activity at 10 mg/kg, ip incubated for 30 mins; format: organism-based; details: in vivo, 0.5 h
[4] = Drug metabolism in mouse liver microsome measured at 10 mins by UPLC/QE-orbitrap-MS method; format: ADME; details: microsomes
Summary of the method: (§2)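 Test compound as fumarate salt incubated with human, dog, mouse or rat liver microsomes over 0–60 min. Parent remaining measured by UPLC/QE-orbitrap-MS as relative LC/MS peak area (% of 0 min), n = 1.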

[5] = Drug metabolism in mouse liver microsome measured at 20 mins by UPLC/QE-orbitrap-MS method; format: ADME; details: microsomes; summary of the method: as §2
[6] = Drug metabolism in rat liver microsome measured at 40 mins by UPLC/QE-orbitrap-MS method; format: ADME; details: microsomes; summary of the method: as §2
[7] = Drug metabolism in human liver microsome measured at 60 mins by UPLC/QE-orbitrap-MS method; format: ADME; details: microsomes, 1 h; summary of the method: as §2
[8] = Half life in C57BL6 mouse at 0.3 to 3 mg/kg, iv; format: ADME, organism-based; details: in vivo, dose 0.3-3 mg/kg
Summary of the method: (§3)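 Single iv dose of 0.3, 1 or 3 mg/kg in 0.9 % saline, three animals per dose (C57Bl6 mice, Wistar rats). Terminal cardiac-puncture blood under isoflurane at six time points. Plasma protein-precipitated and assayed by UHPLC–MS/MS (LLOQ 1 ng/mL). Parameters from non-compartmental analysis.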

[9] = Drug metabolism in rat liver microsome measured at 10 mins by UPLC/QE-orbitrap-MS method; format: ADME; details: microsomes; summary of the method: as §2
Cytochrome P450 1A2 = target: T2, Cytochrome P450 1A2 (Homo sapiens, UniProt P05177); experiment: Inhibition of CYP1A2 in human liver microsomes using phenacetin as substrate; format: ADME, Microsome; summary of the method: as §1
T2 sequence (P05177 whole entry): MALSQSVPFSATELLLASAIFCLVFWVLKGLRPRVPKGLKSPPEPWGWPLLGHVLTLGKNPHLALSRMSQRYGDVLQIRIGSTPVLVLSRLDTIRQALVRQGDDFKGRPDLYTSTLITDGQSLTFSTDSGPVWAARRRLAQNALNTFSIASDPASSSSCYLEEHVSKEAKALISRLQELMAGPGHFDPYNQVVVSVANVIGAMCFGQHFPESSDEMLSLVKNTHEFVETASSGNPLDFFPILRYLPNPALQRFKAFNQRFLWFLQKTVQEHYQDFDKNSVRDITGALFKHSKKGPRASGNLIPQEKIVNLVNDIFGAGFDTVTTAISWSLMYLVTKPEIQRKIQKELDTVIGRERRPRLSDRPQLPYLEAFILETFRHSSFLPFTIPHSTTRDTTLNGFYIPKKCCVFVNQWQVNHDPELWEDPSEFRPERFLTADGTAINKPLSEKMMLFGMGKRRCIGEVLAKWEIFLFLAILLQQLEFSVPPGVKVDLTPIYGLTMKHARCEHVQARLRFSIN

Cytochrome P450 2A6 = target: T3, Cytochrome P450 2A6 (Homo sapiens, UniProt P11509); experiment: Inhibition of CYP2A6 in human liver microsomes using coumarin as substrate; format: ADME, Microsome; summary of the method: as §1
T3 sequence (P11509 whole entry): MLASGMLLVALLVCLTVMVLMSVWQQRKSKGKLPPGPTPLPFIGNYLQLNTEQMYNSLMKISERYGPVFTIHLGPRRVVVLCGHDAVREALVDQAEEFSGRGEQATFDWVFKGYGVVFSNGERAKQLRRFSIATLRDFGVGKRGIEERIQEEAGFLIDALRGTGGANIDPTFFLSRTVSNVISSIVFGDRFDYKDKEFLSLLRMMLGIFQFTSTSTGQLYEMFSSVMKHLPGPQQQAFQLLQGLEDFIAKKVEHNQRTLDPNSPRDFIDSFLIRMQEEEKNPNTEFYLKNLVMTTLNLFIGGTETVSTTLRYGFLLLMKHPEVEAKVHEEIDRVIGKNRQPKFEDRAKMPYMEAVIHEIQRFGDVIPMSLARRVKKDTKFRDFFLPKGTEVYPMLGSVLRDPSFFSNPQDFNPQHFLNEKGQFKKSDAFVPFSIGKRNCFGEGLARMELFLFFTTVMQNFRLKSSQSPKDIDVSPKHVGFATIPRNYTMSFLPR

Cytochrome P450 2C19 = Cytochrome P450 2C19 (Homo sapiens, UniProt P33261); experiment: Inhibition of CYP2C19 in human liver microsomes using omeprazole as substrate; format: ADME, Microsome; summary of the method: as §1
Chain of Cytochrome P450 2C19 (P33261 whole entry): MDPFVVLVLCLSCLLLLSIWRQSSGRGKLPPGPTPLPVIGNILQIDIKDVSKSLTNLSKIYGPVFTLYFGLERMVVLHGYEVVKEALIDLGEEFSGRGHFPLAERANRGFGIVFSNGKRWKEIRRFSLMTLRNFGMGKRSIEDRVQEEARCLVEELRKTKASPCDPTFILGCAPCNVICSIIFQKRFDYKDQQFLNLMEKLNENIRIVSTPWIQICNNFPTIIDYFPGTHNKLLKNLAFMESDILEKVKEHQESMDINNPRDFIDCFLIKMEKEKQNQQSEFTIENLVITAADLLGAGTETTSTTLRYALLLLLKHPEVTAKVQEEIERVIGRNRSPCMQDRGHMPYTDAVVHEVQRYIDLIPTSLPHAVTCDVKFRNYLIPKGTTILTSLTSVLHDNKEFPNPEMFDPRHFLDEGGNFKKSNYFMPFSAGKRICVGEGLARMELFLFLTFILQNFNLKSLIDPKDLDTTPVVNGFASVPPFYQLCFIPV

[10] = Drug metabolism in dog liver microsome measured at 10 mins by UPLC/QE-orbitrap-MS method; format: ADME, Canis lupus familiaris; details: microsomes; summary of the method: as §2
[11] = Clearance in C57BL6 mouse at 0.3 to 3 mg/kg, iv; format: ADME, organism-based; details: in vivo, dose 0.3-3 mg/kg; summary of the method: as §3
[12] = Drug metabolism in rat liver microsome measured at 60 mins by UPLC/QE-orbitrap-MS method; format: ADME; details: microsomes, 1 h; summary of the method: as §2
[13] = MRT in C57BL6 mouse at 0.3 to 3 mg/kg, iv; format: ADME, organism-based; details: in vivo, dose 0.3-3 mg/kg; summary of the method: as §3
[14] = Drug metabolism in mouse liver microsome measured at 60 mins by UPLC/QE-orbitrap-MS method; format: ADME; details: microsomes, 1 h; summary of the method: as §2
[15] = Drug metabolism in human liver microsome measured at 10 mins by UPLC/QE-orbitrap-MS method; format: ADME; details: microsomes; summary of the method: as §2
Cytochrome P450 2C8 = target: T4, Cytochrome P450 2C8 (Homo sapiens, UniProt P10632); experiment: Inhibition of CYP2C8 in human liver microsomes using repaglinide as substrate; format: ADME, Microsome; summary of the method: as §1
T4 sequence (P10632 whole entry): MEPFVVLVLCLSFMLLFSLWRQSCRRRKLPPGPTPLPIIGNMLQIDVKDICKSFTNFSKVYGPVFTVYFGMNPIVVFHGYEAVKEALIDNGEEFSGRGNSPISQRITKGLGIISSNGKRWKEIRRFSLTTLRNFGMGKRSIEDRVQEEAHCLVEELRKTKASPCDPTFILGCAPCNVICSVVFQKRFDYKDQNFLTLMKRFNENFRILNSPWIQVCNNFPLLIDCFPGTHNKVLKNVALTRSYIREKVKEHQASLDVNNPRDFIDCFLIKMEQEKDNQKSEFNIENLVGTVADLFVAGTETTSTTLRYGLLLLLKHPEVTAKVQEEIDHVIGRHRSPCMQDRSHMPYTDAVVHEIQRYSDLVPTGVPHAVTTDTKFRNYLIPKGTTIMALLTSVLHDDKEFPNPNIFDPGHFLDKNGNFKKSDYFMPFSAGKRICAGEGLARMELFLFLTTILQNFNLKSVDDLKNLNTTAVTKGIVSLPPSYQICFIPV

Cytochrome P450 3A4 [16] = target: T1, Cytochrome P450 3A4; experiment: Inhibition of CYP3A4 in human liver microsomes using Testosterone as substrate; format: ADME, Microsome; summary of the method: as §1
[17] = Half life in Wistar rat at 0.3 to 3 mg/kg, iv; format: ADME, organism-based; details: in vivo, dose 0.3-3 mg/kg; summary of the method: as §3

COc1cc(N)c(F)cc1C(=O)CCC1CCN(CC2CCCCC2)CC1.O=C(O)/C=C/C(=O)O
Vd [1]: 3.6 L/kg
IC50 (Cytochrome P450 3A4 [2]): 5.4 µM
Activity [3]: Non-toxic
Drug metabolism [4]: 63%
Drug metabolism [5]: 44%
Drug metabolism [6]: 6%
Drug metabolism [7]: 59%
half-life [8]: 47.8 min
Drug metabolism [9]: 26%
IC50 (Cytochrome P450 1A2): 83.1 µM
IC50 (Cytochrome P450 2A6): > 100 µM
IC50 (Cytochrome P450 2C19): 7.2 µM
Drug metabolism [10]: 77%
clearance [11]: 35.5 mL/min/kg
Drug metabolism [12]: 6%
MRT [13]: 69 min
Drug metabolism [14]: 17%
Drug metabolism [15]: 89%
IC50 (Cytochrome P450 2C8): > 100 µM
IC50 (Cytochrome P450 3A4 [16]): 8 µM
half-life [17]: 46.1 min
